In publication PMC8554411 (Pharmacology Research & Perspectives, 2021):
Where “and” joins values, the source holds several entries; their conditions need not be identical. Equal values may be shown once.

Columns and labels:
[1] = biological target: T1, human mu opioid receptor (Homo sapiens, UniProt P35372); assay: cell-based; conditions: HEK293, read-out: DAMGO Emax, inhibition of forskolin stimulated cAMP levels
[2] = biological target: mu opioid receptor (Rattus norvegicus, UniProt P33535); assay type: in vivo
[3] = biological target: T1, human mu opioid receptor; assay type: cell-based
[4] = biological target: human kappa opioid receptors (Homo sapiens, UniProt P41145); assay type: cell-based
[5] = biological target: delta opioid receptor (Rattus norvegicus, UniProt P33533); assay type: in vivo
[6] = test system: mu opioid receptor; conditions: mice treated with MCAM; cited from earlier work
[7] = biological target: human delta opioid receptors (Homo sapiens, UniProt P41143); assay type: cell-based; conditions: MCAM 20 nM
How it was run: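 HEK293 cells stably co-expressing the GloSensor 22F cAMP sensor and human delta receptor were kept under hygromycin B/G418 selection and plated at 40 000/well. They were loaded 2 h in the dark at 30°C with 450 μg/ml D-luciferin. Antagonist was added 15 min before agonist or during loading; for washout, medium was replaced twice. Luminescence was read at 30°C, 1 Hz: 5 min baseline, 5 min agonist, then 30 min forskolin (10 μM). Results were expressed as % forskolin stimulation; ≥4 experiments, triplicate.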

[8] = biological target: kappa opioid receptor (Rattus norvegicus, UniProt P34975); conditions: in vivo
[9] = biological target: T1, human mu opioid receptor; assay type: cell-based; remark: listed apart in the source

Chain of human delta opioid receptors (P41143 whole entry): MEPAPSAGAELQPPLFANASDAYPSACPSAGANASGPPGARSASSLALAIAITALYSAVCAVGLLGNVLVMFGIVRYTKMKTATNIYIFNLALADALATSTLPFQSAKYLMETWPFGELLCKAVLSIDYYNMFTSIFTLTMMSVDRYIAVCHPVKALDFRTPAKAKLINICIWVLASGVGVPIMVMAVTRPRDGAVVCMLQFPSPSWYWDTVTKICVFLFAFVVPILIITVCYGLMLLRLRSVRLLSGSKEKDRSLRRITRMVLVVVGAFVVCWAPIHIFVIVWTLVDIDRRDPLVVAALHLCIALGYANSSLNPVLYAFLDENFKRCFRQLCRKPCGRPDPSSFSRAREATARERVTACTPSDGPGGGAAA
T1 sequence (P35372 whole entry): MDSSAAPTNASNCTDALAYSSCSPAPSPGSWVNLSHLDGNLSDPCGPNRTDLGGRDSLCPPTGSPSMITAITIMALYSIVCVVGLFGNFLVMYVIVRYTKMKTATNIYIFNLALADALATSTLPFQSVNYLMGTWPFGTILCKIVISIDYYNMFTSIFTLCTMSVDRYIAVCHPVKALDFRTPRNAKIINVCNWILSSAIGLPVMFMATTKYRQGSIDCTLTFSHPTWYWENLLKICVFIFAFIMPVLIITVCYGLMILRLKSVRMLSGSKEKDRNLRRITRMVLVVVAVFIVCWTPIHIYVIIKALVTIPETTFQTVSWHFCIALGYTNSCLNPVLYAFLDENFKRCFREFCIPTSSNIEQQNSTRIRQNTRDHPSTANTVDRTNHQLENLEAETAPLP
Chain of human kappa opioid receptors (P41145 whole entry): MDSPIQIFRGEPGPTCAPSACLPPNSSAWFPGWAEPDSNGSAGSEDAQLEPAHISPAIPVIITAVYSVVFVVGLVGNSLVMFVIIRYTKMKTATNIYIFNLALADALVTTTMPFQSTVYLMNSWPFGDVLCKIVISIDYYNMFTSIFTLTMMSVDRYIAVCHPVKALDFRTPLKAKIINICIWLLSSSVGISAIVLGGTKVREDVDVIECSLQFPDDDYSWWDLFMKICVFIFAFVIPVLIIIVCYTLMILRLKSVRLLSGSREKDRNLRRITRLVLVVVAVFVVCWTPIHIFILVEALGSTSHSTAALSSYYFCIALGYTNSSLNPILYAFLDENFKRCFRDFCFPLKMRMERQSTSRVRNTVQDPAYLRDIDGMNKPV
Chain of mu opioid receptor (Rattus norvegicus, UniProt P33535) (P33535 whole entry): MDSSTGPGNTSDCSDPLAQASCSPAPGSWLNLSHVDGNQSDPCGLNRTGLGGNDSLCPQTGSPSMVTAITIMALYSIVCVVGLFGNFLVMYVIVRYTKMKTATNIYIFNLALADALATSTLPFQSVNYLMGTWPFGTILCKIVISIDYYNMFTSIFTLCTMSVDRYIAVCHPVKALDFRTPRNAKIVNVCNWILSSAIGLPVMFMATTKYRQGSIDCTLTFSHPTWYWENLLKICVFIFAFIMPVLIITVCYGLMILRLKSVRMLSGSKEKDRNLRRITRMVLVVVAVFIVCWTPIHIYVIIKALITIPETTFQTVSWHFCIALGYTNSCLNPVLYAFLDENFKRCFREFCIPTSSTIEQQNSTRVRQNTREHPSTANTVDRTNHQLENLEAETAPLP
Chain of delta opioid receptor (P33533 whole entry): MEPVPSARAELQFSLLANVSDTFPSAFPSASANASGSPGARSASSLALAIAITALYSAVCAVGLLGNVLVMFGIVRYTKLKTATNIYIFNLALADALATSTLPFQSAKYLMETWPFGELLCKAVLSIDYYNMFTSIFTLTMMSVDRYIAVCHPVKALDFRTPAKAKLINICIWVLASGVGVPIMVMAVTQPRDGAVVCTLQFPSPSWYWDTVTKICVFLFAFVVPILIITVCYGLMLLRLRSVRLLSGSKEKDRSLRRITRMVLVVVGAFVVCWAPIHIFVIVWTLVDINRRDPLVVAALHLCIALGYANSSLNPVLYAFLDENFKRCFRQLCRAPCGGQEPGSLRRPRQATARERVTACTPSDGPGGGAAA
Chain of kappa opioid receptor (P34975 whole entry): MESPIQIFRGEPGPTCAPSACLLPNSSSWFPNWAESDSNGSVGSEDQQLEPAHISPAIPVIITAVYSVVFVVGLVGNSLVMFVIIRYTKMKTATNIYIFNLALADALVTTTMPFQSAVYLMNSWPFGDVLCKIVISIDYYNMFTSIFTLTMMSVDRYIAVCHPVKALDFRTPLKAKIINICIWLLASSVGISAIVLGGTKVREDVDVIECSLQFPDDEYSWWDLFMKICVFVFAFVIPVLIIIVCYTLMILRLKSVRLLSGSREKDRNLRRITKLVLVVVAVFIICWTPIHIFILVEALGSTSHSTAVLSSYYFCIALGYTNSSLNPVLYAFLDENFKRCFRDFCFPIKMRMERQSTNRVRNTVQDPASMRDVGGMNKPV

With `C[C@@H](NC(=O)[C@@H](N)Cc1ccc(O)cc1)C(=O)NCC(=O)N(C)[C@@H](Cc1ccccc1)C(=O)NCCO` [DAMGO, [D‐Ala^2,N‐MePhe^4,Gly‐ol^5]‐enkephalin] the Emax [1] was 85%, the “effect of agonist on PGE2-stimulated thermal allodynia” value ([2]; DAMGO 20 μg i.pl., vehicle pretreatment, rat hindpaw) was “reduced” and the “Emax (maximal inhibition of forskolin-stimulated cAMP levels) by DAMGO” value [3] was 43% ± 2% and 46% ± 3% and 48% ± 5%. For the same compound, the “response to DAMGO (inhibition of forskolin-stimulated cAMP levels)” value [3] was “essentially abolished”.
For `Cc1ccc(/C=C/C(=O)N[C@@]23CCC(=O)[C@@H]4Oc5c(O)ccc6c5[C@@]42CCN(CC2CC2)[C@@H]3C6)cc1` [MCAM, 14β‐(4′‐methylcinnamoylamido)‐7,8‐dihydro‐N‐cyclopropylmethyl‐normorphinone], the “change in the maximal response to U50488” value [4] was “no change”, the “rightward shift of the curve for U50488 by the antagonist” value [4] was ~ 10 fold and the “effect of washout on antagonism at kappa receptors” value ([4]; MCAM 50 nM, 2 h, then wash) was “fully reversed”. The “effect of antagonist on the antinociceptive response to DPDPE” value ([5]; MCAM 0.5 μg/50 μl i.pl., 15 min pretreatment) was “antagonized”, the “effect of antagonist on DPDPE-mediated antinociceptive response” value ([5]; tested 24 h after MCAM administration i.pl.) was “did not block” and the “3H-DAMGO binding in brain tissue” value [6] was “reduced”. The “effect of antagonist on the antinociceptive response to DAMGO” value ([2]; MCAM 0.25 μg/50 μl i.pl., 15 min pretreatment) was “antagonized”, the “effect of antagonist alone on forskolin-stimulated cAMP levels” value [3] was “did not alter” and the “effect of washout on antagonism of DAMGO” value [3] was “did not alter”. For the same compound, the “effect of washout on the reduction of the DAMGO maximal response” value [3] was “insensitive to washout”, the “rightward shift of the morphine concentration response curve by the antagonist” value [3] was 10 fold and the “change in the maximal response to DPDPE” value ([7]; 15 min or 2 h pretreatment) was “no change”. The “rightward shift of the curve for DPDPE by the antagonist” value ([7]; 15 min or 2 h pretreatment) was ~ 10 fold, the “effect of washout on antagonism at delta receptors” value ([7]; 2 h, then wash) was “fully reversed” and the “effect of antagonist on U50488-mediated antinociceptive response” value [8] was “did not block”. For the same compound, the “effect of antagonist on the antinociceptive response to U50488” value [8] was “antagonized”.
In the case of `COC(=O)/C=C/C(=O)N[C@@H]1CC[C@@]2(O)[C@H]3Cc4ccc(O)c5c4[C@@]2(CCN3CC2CC2)[C@H]1O5` [β‐FNA, β‐funaltrexamine], the “rightward shift of the DAMGO curve by the antagonist” value [9] is reported as “about 100 fold”, the “effect of antagonist alone on forskolin-stimulated cAMP levels” value [3] is reported as “had no effect” and the “effect of washout on antagonism of DAMGO” value [3] is reported as “not sensitive to washout”.
